Experimental data: ChEMBL document CHEMBL4689842, “EUbOPEN Chemogenomics Library wave 1” (2021)

Key:
Assay type in all cases: toxicity, cell-based
[1] = system: U2OS; experiment: Multiplex assay against U2OS; conditions: human
In short: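 Hoechst33342, BioTracker Green Microtubule Cytoskeleton Dye, MitoTracker Red and Annexin V Alexa Fluor 680 were added to live cells at seeding, and imaging on a CQ1 microscope at 37°C and 5% CO2 followed compound addition. Gating by CellPathfinder machine learning separated cells into Hoechst high-intensity objects or normal cells, then normal cells into healthy, pyknosed or fragmented nuclei, then pyknosed cells into mitotic or apoptotic. Per cents of healthy-nucleus cells are reported for the tubulin, mitochondrial-mass and membrane-permeability phenotypes.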

[2] = system: U2OS; experiment: Incucyte cell viability with U2OS; conditions: human, 10 µM, compound concentration 10 uM; note: filed as whole numbers so only -1 and 0 and 1 occur
[3] = system: HEK-293T; experiment: Incucyte cell viability with HEK293T; conditions: human, 10 µM, compound concentration 10 uM; note: filed as whole numbers so only -1 and 0 and 1 occur
[4] = system: Fibroblast; experiment: Incucyte cell viability with human fibroblast; conditions: 10 µM, compound concentration 10 uM; note: filed as whole numbers so only -1 and 0 and 1 occur
[5] = 12 h, 1 µM, compound concentration 1 uM, replicate 1
[6] = 12 h, 1 µM, compound concentration 1 uM, replicate 2
[7] = 12 h, 10 µM, compound concentration 10 uM, replicate 1
[8] = 12 h, 10 µM, compound concentration 10 uM, replicate 2
[9] = 24 h, 1 µM, compound concentration 1 uM, replicate 1
[10] = 24 h, 1 µM, compound concentration 1 uM, replicate 2
[11] = 24 h, 10 µM, compound concentration 10 uM, replicate 1
[12] = 24 h, 10 µM, compound concentration 10 uM, replicate 2
[13] = 48 h, 1 µM, compound concentration 1 uM, replicate 1
[14] = 48 h, 1 µM, compound concentration 1 uM, replicate 2
[15] = 48 h, 10 µM, compound concentration 10 uM, replicate 1
[16] = 48 h, 10 µM, compound concentration 10 uM, replicate 2
[17] = 0 h, replicate number 1, timepoint 0 hours
[18] = 12 h, replicate number 1, timepoint 12 hours
[19] = 18 h, replicate number 1, timepoint 18 hours
[20] = 24 h, replicate number 1, timepoint 24 hours

Structure (SMILES): CN1C(=O)[C@@H](NC(=O)c2cc3ccccc3[nH]2)N=C(c2ccccc2)c2ccccc21 [DEVAZEPIDE]
- Population Fragmented Nuclei (%) [1, 5]: 12%
- Population Healthy Nuclei (%) [1, 5]: 76%
- Population Hoechst High Intensity Objects (%) [1, 5]: 7%
- Population Membrane Permeable-Phenotype (%) [1, 5]: 3%
- Population Mitochondria Different-Phenotype (%) [1, 5]: 17%
- Population Normal (%) [1, 5]: 92%
- Population Pyknosed Nuclei (%) [1, 5]: 11%
- Population Tubulin-Different-Phenotype (%) [1, 5]: 21%
- Total Cell Count [1, 5]: 144
- Population Apoptotic (%) [1, 6]: 33%
- Population Fragmented Nuclei (%) [1, 6]: 4%
- Population Healthy Nuclei (%) [1, 6]: 85%
- Population Hoechst High Intensity Objects (%) [1, 6]: 5%
- Population Membrane Permeable-Phenotype (%) [1, 6]: 9%
- Population Mitochondria Different-Phenotype (%) [1, 6]: 23%
- Population Mitotic Cells (%) [1, 6]: 66%
- Population Normal (%) [1, 6]: 94%
- Population Pyknosed Nuclei (%) [1, 6]: 9%
- Population Tubulin-Different-Phenotype (%) [1, 6]: 10%
- Total Cell Count [1, 6]: 68
- Population Apoptotic (%) [1, 7]: 52%
- Population Fragmented Nuclei (%) [1, 7]: 11%
- Population Healthy Nuclei (%) [1, 7]: 72%
- Population Hoechst High Intensity Objects (%) [1, 7]: 6%
- Population Membrane Permeable-Phenotype (%) [1, 7]: 21%
- Population Mitochondria Different-Phenotype (%) [1, 7]: 45%
- Population Mitotic Cells (%) [1, 7]: 47%
- Population Normal (%) [1, 7]: 93%
- Population Pyknosed Nuclei (%) [1, 7]: 15%
- Population Tubulin-Different-Phenotype (%) [1, 7]: 70%
- Total Cell Count [1, 7]: 117
- Population Apoptotic (%) [1, 8]: 33%
- Population Fragmented Nuclei (%) [1, 8]: 20%
- Population Healthy Nuclei (%) [1, 8]: 75%
- Population Hoechst High Intensity Objects (%) [1, 8]: 7%
- Population Membrane Permeable-Phenotype (%) [1, 8]: 37%
- Population Mitochondria Different-Phenotype (%) [1, 8]: 48%
- Population Mitotic Cells (%) [1, 8]: 66%
- Population Normal (%) [1, 8]: 92%
- Population Pyknosed Nuclei (%) [1, 8]: 5%
- Population Tubulin-Different-Phenotype (%) [1, 8]: 66%
- Total Cell Count [1, 8]: 65
- Population Apoptotic (%) [1, 9]: 31%
- Population Fragmented Nuclei (%) [1, 9]: 10%
- Population Healthy Nuclei (%) [1, 9]: 76%
- Population Hoechst High Intensity Objects (%) [1, 9]: 5%
- Population Membrane Permeable-Phenotype (%) [1, 9]: 1%
- Population Mitochondria Different-Phenotype (%) [1, 9]: 14%
- Population Mitotic Cells (%) [1, 9]: 68%
- Population Normal (%) [1, 9]: 94%
- Population Pyknosed Nuclei (%) [1, 9]: 13%
- Population Tubulin-Different-Phenotype (%) [1, 9]: 12%
- Total Cell Count [1, 9]: 173
- Population Apoptotic (%) [1, 10]: 37%
- Population Fragmented Nuclei (%) [1, 10]: 7%
- Population Healthy Nuclei (%) [1, 10]: 82%
- Population Hoechst High Intensity Objects (%) [1, 10]: 1%
- Population Membrane Permeable-Phenotype (%) [1, 10]: 3%
- Population Mitochondria Different-Phenotype (%) [1, 10]: 10%
- Population Mitotic Cells (%) [1, 10]: 62%
- Population Normal (%) [1, 10]: 98%
- Population Pyknosed Nuclei (%) [1, 10]: 10%
- Population Tubulin-Different-Phenotype (%) [1, 10]: 6%
- Total Cell Count [1, 10]: 79
- Population Apoptotic (%) [1, 11]: 87%
- Population Fragmented Nuclei (%) [1, 11]: 22%
- Population Healthy Nuclei (%) [1, 11]: 49%
- Population Hoechst High Intensity Objects (%) [1, 11]: 6%
- Population Membrane Permeable-Phenotype (%) [1, 11]: 29%
- Population Mitochondria Different-Phenotype (%) [1, 11]: 29%
- Population Mitotic Cells (%) [1, 11]: 12%
- Population Normal (%) [1, 11]: 93%
- Population Pyknosed Nuclei (%) [1, 11]: 27%
- Population Tubulin-Different-Phenotype (%) [1, 11]: 47%
- Total Cell Count [1, 11]: 123
- Population Apoptotic (%) [1, 12]: 92%
- Population Fragmented Nuclei (%) [1, 12]: 28%
- Population Hoechst High Intensity Objects (%) [1, 12]: 7%
- Population Membrane Permeable-Phenotype (%) [1, 12]: 19%
- Population Mitochondria Different-Phenotype (%) [1, 12]: 45%
- Population Mitotic Cells (%) [1, 12]: 7%
- Population Normal (%) [1, 12]: 92%
- Population Pyknosed Nuclei (%) [1, 12]: 22%
- Population Tubulin-Different-Phenotype (%) [1, 12]: 51%
- Total Cell Count [1, 12]: 68
- Population Apoptotic (%) [1, 13]: 33%
- Population Fragmented Nuclei (%) [1, 13]: 9%
- Population Healthy Nuclei (%) [1, 13]: 82%
- Population Hoechst High Intensity Objects (%) [1, 13]: 3%
- Population Membrane Permeable-Phenotype (%) [1, 13]: 4%
- Population Mitochondria Different-Phenotype (%) [1, 13]: 14%
- Population Mitotic Cells (%) [1, 13]: 66%
- Population Normal (%) [1, 13]: 96%
- Population Pyknosed Nuclei (%) [1, 13]: 8%
- Population Tubulin-Different-Phenotype (%) [1, 13]: 8%
- Total Cell Count [1, 13]: 231
- Population Apoptotic (%) [1, 14]: 50%
- Population Fragmented Nuclei (%) [1, 14]: 8%
- Population Healthy Nuclei (%) [1, 14]: 78%
- Population Hoechst High Intensity Objects (%) [1, 14]: 1%
- Population Membrane Permeable-Phenotype (%) [1, 14]: 5%
- Population Mitochondria Different-Phenotype (%) [1, 14]: 18%
- Population Mitotic Cells (%) [1, 14]: 50%
- Population Normal (%) [1, 14]: 98%
- Population Pyknosed Nuclei (%) [1, 14]: 12%
- Population Tubulin-Different-Phenotype (%) [1, 14]: 16%
- Total Cell Count [1, 14]: 96
- Population Apoptotic (%) [1, 15]: 89%
- Population Fragmented Nuclei (%) [1, 15]: 21%
- Population Healthy Nuclei (%) [1, 15]: 37%
- Population Hoechst High Intensity Objects (%) [1, 15]: 5%
- Population Membrane Permeable-Phenotype (%) [1, 15]: 31%
- Population Mitochondria Different-Phenotype (%) [1, 15]: 38%
- Population Mitotic Cells (%) [1, 15]: 10%
- Population Normal (%) [1, 15]: 94%
- Population Pyknosed Nuclei (%) [1, 15]: 41%
- Population Tubulin-Different-Phenotype (%) [1, 15]: 45%
- Total Cell Count [1, 15]: 124
- Population Apoptotic (%) [1, 16]: 92%
- Population Fragmented Nuclei (%) [1, 16]: 24%
- Population Healthy Nuclei (%) [1, 16]: 50%
- Population Hoechst High Intensity Objects (%) [1, 16]: 13%
- Population Membrane Permeable-Phenotype (%) [1, 16]: 55%
- Population Mitochondria Different-Phenotype (%) [1, 16]: 55%
- Population Mitotic Cells (%) [1, 16]: 7%
- Population Normal (%) [1, 16]: 86%
- Population Pyknosed Nuclei (%) [1, 16]: 24%
- Population Tubulin-Different-Phenotype (%) [1, 16]: 58%
- Total Cell Count [1, 16]: 66
- Growth Rate [2, 17]: 0
- Growth Rate ([2]; 6 h, replicate number 1, timepoint 6 hours): 1
- Growth Rate [2, 18]: 1
- Growth Rate [2, 19]: 1
- Growth Rate ([2]; 18 h, replicate number 2, timepoint 18 hours): 0
- Growth Rate [2, 20]: 1
- Growth Rate ([2]; 24 h, replicate number 2, timepoint 24 hours): 0
- Growth Rate [3, 17]: 0
- Growth Rate ([3]; 6 h, replicate number 2, timepoint 6 hours): 1
- Growth Rate [3, 18]: 1
- Growth Rate ([3]; 12 h, replicate number 2, timepoint 12 hours): 0
- Growth Rate [3, 19]: 0
- Growth Rate [3, 20]: 0
- Growth Rate [4, 17]: 0
- Growth Rate [4, 19]: 1
- Growth Rate [4, 20]: 1
